{"source": "ChEMBL document CHEMBL5705901", "about": "“Exploiting selective BCL-2 family inhibitors to dissect cell survival dependencies and define improved strategies for cancer therapy” (Sci Transl Med, 2015)", "key": {"[1]": {"test_system": "NCI-H747", "test": "Antitumor activity against human NCI-H747 cells xenografted in iv dosed SCID-bg mouse assessed as maximum tumor growth inhibition relative to control", "format": "functional"}, "[2]": {"test_system": "NCI-H1650", "test": "Antitumor activity against human NCI-H1650 cells xenografted in SCID-bg mouse assessed as tumor growth delay at 7.5 mg/kg, iv administered as single dose relative to control", "format": "functional", "summary_of_the_method": "(§1)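 NCI-H1650 NSCLC xenografts, ten mice per group. Arms: vehicle; docetaxel iv once at 7.5 mg/kg; oral agent daily for 14 days at 25 mg/kg; and the two combined. TGImax = 100(1 − Tv/Cv) from mean volumes. TGD = 100(T/C − 1) from median times to reach 1 cm3.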"}, "[3]": {"test": "Toxicity in iv dosed SCID mouse assessed as tolerance", "format": "organism-based", "conditions": "in vivo"}, "[4]": {"test_system": "A549", "test": "Antitumor activity against 3 times passaged human A549 cells xenografted in iv dosed SCID mouse assessed as maximum tumor growth inhibition relative to control", "format": "functional"}, "[5]": {"test_system": "MDA-MB-231", "test": "Antitumor activity against LC3 positive human MDA-MB-231 cells xenografted in SCID mouse assessed as tumor growth delay at 7.5 mg/kg, iv administered as single dose relative to control", "format": "functional", "summary_of_the_method": "(§2)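 MDA-MB-231 LC3 metastatic breast cancer xenograft, 10 mice per group, with a vehicle control. Dosing: oral agent 25 mg/kg daily for 14 days; docetaxel 7.5 mg/kg iv once; combination gives both regimens. Mean tumor volumes tracked. TGImax = 100(1 − Tv/Cv) from mean treated vs control volumes. TGD = 100(T/C − 1) from median times to reach 1 cm3.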"}, "[6]": {"test": "Toxicity in iv dosed SCID-bg mouse assessed as body weight loss relative to control", "format": "organism-based", "conditions": "in vivo"}, "[7]": {"test": "Toxicity in iv dosed SCID-bg mouse assessed as tolerance", "format": "organism-based", "conditions": "in vivo"}, "[8]": {"test_system": "OVCAR-5", "test": "Antitumor activity against human OVCAR-5 xenografted in iv dosed SCID mouse assessed as tumor growth delay relative to control", "format": "functional", "summary_of_the_method": "(§3)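 Tumor volume-based endpoints. TGD = 100(T/C − 1), where T and C are the median times for the treated and control groups to reach 1 cm3. Groups were five mice for NCI-H747 and OVCAR-5 and eight for NCI-H358. Docetaxel was given intravenously and the test agent orally.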"}, "[9]": {"test_system": "OVCAR-5", "test": "Antitumor activity against human OVCAR-5 xenografted in iv dosed SCID mouse assessed as maximum tumor growth inhibition relative to control", "format": "functional"}, "[10]": {"test_system": "EBC-1", "test": "Antitumor activity against human EBC-1 cells xenografted in iv dosed SCID-bg mouse assessed as tumor growth delay relative to control", "format": "functional"}, "[11]": {"test_system": "NCI-H747", "test": "Antitumor activity against human NCI-H747 cells xenografted in iv dosed SCID-bg mouse assessed as tumor growth delay relative to control", "format": "functional", "summary_of_the_method": "as §3"}, "[12]": {"test": "Toxicity in Sprague-Dawley rat assessed as inhibition of granulopoiesis by measuring reduction in neutrophil count at 5 mg/kg, iv administered once and measured on day 6 by microscopic analysis relative to control", "format": "organism-based", "parameters": "scale not given: the % may be the effect or the level left", "conditions": "in vivo, 144 h, time 6 day", "summary_of_the_method": "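Male Sprague-Dawley rats, n = 10 per group: docetaxel 5 mg/kg i.v. once, or oral inhibitor daily for 5 days (30, 50 or 7 mg/kg depending on agent), alone or combined with docetaxel, against vehicles. Total neutrophil and platelet counts in blood collected on day 6; Tukey-Kramer test versus vehicle.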"}, "[13]": {"test_system": "A549", "test": "Antitumor activity against 3 times passaged human A549 cells xenografted in iv dosed SCID mouse assessed as tumor growth delay relative to control", "format": "functional"}, "[14]": {"test_system": "NCI-H1650", "test": "Antitumor activity against human NCI-H1650 cells xenografted in SCID-bg mouse assessed as maximum tumor growth inhibition at 7.5 mg/kg, iv administered as single dose relative to control", "format": "functional", "conditions": "read-out: TGI", "summary_of_the_method": "as §1"}, "[15]": {"test": "Toxicity in iv dosed SCID mouse assessed as body weight loss relative to control", "format": "organism-based", "conditions": "in vivo"}, "[16]": {"test_system": "MDA-MB-231", "test": "Antitumor activity against LC3 positive human MDA-MB-231 cells xenografted in SCID mouse assessed as maximum tumor growth inhibition at 7.5 mg/kg, iv administered as single dose relative to control", "format": "functional", "conditions": "read-out: TGI", "summary_of_the_method": "as §2"}, "[17]": {"test_system": "EBC-1", "test": "Antitumor activity against human EBC-1 cells xenografted in iv dosed SCID-bg mouse assessed as maximum tumor growth inhibition relative to control", "format": "functional"}, "[18]": {"test_system": "NCI-H358", "test": "Antitumor activity against human NCI-H358 cells xenografted in iv dosed SCID mouse assessed as tumor growth delay relative to control", "format": "functional", "summary_of_the_method": "as §3"}, "[19]": {"test_system": "NCI-H358", "test": "Antitumor activity against human NCI-H358 cells xenografted in iv dosed SCID mouse assessed as maximum tumor growth inhibition relative to control", "format": "functional"}}, "data": [{"smiles": "CC(=O)O[C@@]12CO[C@@H]1C[C@H](O)[C@@]1(C)C(=O)[C@H](O)C3=C(C)[C@@H](OC(=O)[C@H](O)[C@@H](NC(=O)OC(C)(C)C)c4ccccc4)C[C@@](O)([C@@H](OC(=O)c4ccccc4)[C@H]21)C3(C)C", "note": "[DOCETAXEL ANHYDROUS]", "values": [{"measurement": "TGI", "setting": "[1]", "result": 52, "unit": "%"}, {"measurement": "Activity", "setting": "[2]", "result": 52, "unit": "%"}, {"measurement": "Activity", "setting": "[3]", "result": "Non-Toxic"}, {"measurement": "TGI", "setting": "[4]", "result": 71, "unit": "%"}, {"measurement": "Activity", "setting": "[5]", "result": 82, "unit": "%"}, {"measurement": "Activity", "setting": "[6]", "result": "< 9", "unit": "%"}, {"measurement": "Activity", "setting": "[7]", "result": "Non-Toxic"}, {"measurement": "Activity", "setting": "[8]", "result": 54, "unit": "%"}, {"measurement": "TGI", "setting": "[9]", "result": 39, "unit": "%"}, {"measurement": "Activity", "setting": "[10]", "result": 44, "unit": "%"}, {"measurement": "Activity", "setting": "[11]", "result": 113, "unit": "%"}, {"measurement": "Activity", "setting": "[12]", "result": 61, "unit": "%"}, {"measurement": "Activity", "setting": "[13]", "result": 108, "unit": "%"}, {"measurement": "inhibition in vivo at 7.5 mg/kg", "setting": "[14]", "result": 82, "unit": "%"}, {"measurement": "Activity", "setting": "[15]", "result": "< 9", "unit": "%"}, {"measurement": "inhibition in vivo at 7.5 mg/kg", "setting": "[16]", "result": 73, "unit": "%"}, {"measurement": "TGI", "setting": "[17]", "result": 76, "unit": "%"}, {"measurement": "Activity", "setting": "[18]", "result": 47, "unit": "%"}, {"measurement": "TGI", "setting": "[19]", "result": 58, "unit": "%"}]}]}
